Square brackets hold non-standard residues; d marks the D form. Peptide text beside a SMILES is read from it. pY = N[C@@H](Cc1ccc(OP(=O)(O)O)cc1)C(=O)O
Experiments:
Set-up in all cases: species or system Escherichia coli
[1] = biological target: Proto-oncogene tyrosine-protein kinase Src (Homo sapiens, UniProt P12931); assay: Binding affinity against Src SH2 domain
[2] = biological target: Tyrosine-protein kinase SYK (Homo sapiens, UniProt P43405); assay: Binding affinity against Syk protein tyrosine kinase SH2 domain
[3] = biological target: T1, Tyrosine-protein kinase ZAP-70 (Homo sapiens, UniProt P43403); assay: Binding affinity against SH2 domain of Zeta-chain (TCR) associated protein kinase 70 kDa
T1 sequence (P43403 whole entry): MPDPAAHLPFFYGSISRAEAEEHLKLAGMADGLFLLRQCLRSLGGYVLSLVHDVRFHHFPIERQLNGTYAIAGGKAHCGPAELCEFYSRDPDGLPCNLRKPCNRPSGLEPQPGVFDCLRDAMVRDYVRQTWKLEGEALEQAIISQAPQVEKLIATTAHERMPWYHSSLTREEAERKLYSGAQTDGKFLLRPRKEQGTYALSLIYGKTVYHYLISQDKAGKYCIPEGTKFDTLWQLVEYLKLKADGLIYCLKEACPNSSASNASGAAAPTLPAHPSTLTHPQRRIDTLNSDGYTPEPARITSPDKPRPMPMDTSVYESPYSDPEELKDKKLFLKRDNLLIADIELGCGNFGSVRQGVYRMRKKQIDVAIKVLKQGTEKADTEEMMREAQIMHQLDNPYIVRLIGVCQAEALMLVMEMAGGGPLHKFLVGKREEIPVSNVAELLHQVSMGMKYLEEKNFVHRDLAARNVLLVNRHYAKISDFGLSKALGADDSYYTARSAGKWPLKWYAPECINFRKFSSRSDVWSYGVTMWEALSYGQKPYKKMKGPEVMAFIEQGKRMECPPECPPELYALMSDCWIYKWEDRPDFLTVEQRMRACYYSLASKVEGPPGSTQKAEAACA

[4] = biological target: Growth factor receptor-bound protein 2 (Homo sapiens, UniProt P62993); assay: Binding affinity against Growth factor receptor bound protein 2
Sequence of Growth factor receptor-bound protein 2 (P62993 whole entry, the tested form may be a part): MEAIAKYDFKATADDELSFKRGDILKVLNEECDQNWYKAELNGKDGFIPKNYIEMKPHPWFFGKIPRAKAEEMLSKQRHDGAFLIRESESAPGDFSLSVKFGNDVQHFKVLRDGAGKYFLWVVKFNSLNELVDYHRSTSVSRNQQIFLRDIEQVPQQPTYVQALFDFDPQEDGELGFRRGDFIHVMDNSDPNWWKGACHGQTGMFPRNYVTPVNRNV
Outline: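 Fluorescence polarization competition assay using human Grb2 SH2 (residues 55–152), expressed in E. coli BL21(DE3) and purified on phosphotyrosine-agarose. Compounds were serially diluted 1:2 across 1000–0.04 μM in 20 mM phosphate pH 7.4 with 100 mM NaCl, 10 mM DTT, 4% DMSO, 1 mM EDTA and 0.1% bovine γ-globulin. They were added to 1.25 µM protein premixed with 20 nM fluorescein-labelled peptide (ex 485/em 530 nm). IC50 was taken from percent tracer bound relative to vehicle, as the mean of ≥3 experiments.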

Sequence of Proto-oncogene tyrosine-protein kinase Src (P12931 2-536 limits assumed): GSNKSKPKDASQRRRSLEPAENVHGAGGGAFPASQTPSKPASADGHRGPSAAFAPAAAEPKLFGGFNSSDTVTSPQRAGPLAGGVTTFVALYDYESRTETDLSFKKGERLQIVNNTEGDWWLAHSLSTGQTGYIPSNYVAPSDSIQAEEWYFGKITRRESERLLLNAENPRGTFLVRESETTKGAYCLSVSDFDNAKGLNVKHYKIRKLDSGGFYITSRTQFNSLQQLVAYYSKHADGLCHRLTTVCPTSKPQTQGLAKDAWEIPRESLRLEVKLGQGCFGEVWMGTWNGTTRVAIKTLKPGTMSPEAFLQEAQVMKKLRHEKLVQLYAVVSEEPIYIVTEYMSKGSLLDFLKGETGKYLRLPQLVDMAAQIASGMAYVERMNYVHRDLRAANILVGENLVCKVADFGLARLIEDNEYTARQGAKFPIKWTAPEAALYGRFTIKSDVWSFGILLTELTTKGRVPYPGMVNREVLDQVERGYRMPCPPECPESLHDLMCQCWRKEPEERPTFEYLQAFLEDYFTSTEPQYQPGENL

Question: Which IC50 [1] does the source give for `CC(=O)N[C@@H](Cc1ccc(OP(=O)(O)O)cc1)C(=O)NCCc1nc(Cc2ccc(C(F)(F)F)cc2)no1` here?
Answer: > 500 µM

Question: And the IC50 [2]?
Answer: > 500 µM

Question: And the IC50 [3]?
Answer: > 500 µM

Question: What does the source list for `CC(=O)N[C@@H](Cc1ccc(OP(=O)(O)O)cc1)C(=O)NC(C)(C)c1nc(Cc2ccc(C(F)(F)F)cc2)no1`?
Answer: IC50 [1]: 489 µM; IC50 [2]: > 500 µM; IC50 [3]: 228 µM

Question: Which results are given for `CC(=O)N[C@@H](Cc1ccc(OP(=O)(O)O)cc1)C(=O)NCc1nc(Cc2ccc(C(F)(F)F)cc2)no1`?
Answer: IC50 [1]: > 500 µM; IC50 [2]: > 500 µM; IC50 [3]: 128 µM

Question: What does the source list for `CC(=O)N[C@@H](Cc1ccc(OP(=O)(O)O)cc1)C(=O)N[C@@H](CCC(N)=O)c1nc(Cc2ccc3ccccc3c2)no1`?
Answer: IC50 [4]: 327 µM; IC50 [1]: 274 µM; IC50 [2]: > 500 µM

Question: How did the IC50 [1] turn out when `CC[C@H](C)[C@H](NC(=O)[C@H](CCC(=O)O)NC(=O)[C@H](CCC(=O)O)NC(=O)[C@H](Cc1ccc(OP(=O)(O)O)cc1)NC(C)=O)C(N)=O` was run?
Answer: 6 µM

Question: And the IC50 [2]?
Answer: 171 µM

Question: What about the IC50 [3] of the same molecule?
Answer: 530 µM

Question: Which results are given for `CC(=O)N[C@@H](Cc1ccc(OP(=O)(O)O)cc1)C(=O)N[C@@H](CCc1ccccc1)c1nc(Cc2ccc(Cl)c(Cl)c2)no1`?
Answer: IC50 [4]: 340 µM; IC50 [1]: 60 µM; IC50 [2]: 250 µM

Question: `O=C(Cc1ccccc1)N[C@@H](Cc1ccc(OP(=O)(O)O)cc1)C(=O)N[C@@H](CO)c1nc(Cc2ccc3ccccc3c2)no1` was tested. Which IC50 [4] did it give?
Answer: 368 µM

Question: And the IC50 [1]?
Answer: 68 µM

Question: And the IC50 [2]?
Answer: > 500 µM

Question: Which results are given for `O=C(Cc1ccccc1)N[C@@H](Cc1ccc(OP(=O)(O)O)cc1)C(=O)N[C@@H](CO)c1nc(Cc2ccc(C(F)(F)F)cc2)no1`?
Answer: IC50 [4]: > 500 µM; IC50 [1]: 161 µM; IC50 [2]: 318 µM

Question: `CC(=O)N[C@@H](Cc1ccc(OP(=O)(O)O)cc1)C(=O)N[C@@H](CCC(N)=O)c1nc(Cc2ccc(Cl)cc2Cl)no1` was tested. Which IC50 [1] did it give?
Answer: > 500 µM

Question: And the IC50 [2]?
Answer: > 500 µM

Question: What about the IC50 [3] of the same molecule?
Answer: 184 µM

Question: Which results are given for `CC(=O)N[C@@H](Cc1ccc(OP(=O)(O)O)cc1)C(=O)N[C@@H](CCc1ccccc1)c1nc(Cc2ccc3ccccc3c2)no1`?
Answer: IC50 [4]: > 500 µM; IC50 [1]: 78 µM; IC50 [2]: 288 µM

Question: What does the source list for `CC(=O)N[C@@H](Cc1ccc(OP(=O)(O)O)cc1)C(=O)N[C@@H](CCC(N)=O)c1nc(CCc2ccccc2)no1`?
Answer: IC50 [1]: 156 µM; IC50 [2]: > 500 µM; IC50 [3]: > 500 µM

Question: Which results are given for `CC(=O)N[C@@H](Cc1ccc(OP(=O)(O)O)cc1)C(=O)N[C@@H](CCC(N)=O)c1nc(Cc2ccccc2)no1`?
Answer: IC50 [4]: 456 µM; IC50 [1]: 72 µM; IC50 [2]: > 500 µM; IC50 [3]: > 500 µM

Question: What does the source list for `CC(=O)N[C@@H](Cc1ccc(OP(=O)(O)O)cc1)C(=O)N[C@@H](CC(=O)O)C(=O)N[C@H](C(=O)N[C@@H](CC(C)C)C(N)=O)C(C)C` (Ac-[pY]DVL-NH2)?
Answer: IC50 [1]: 261 µM; IC50 [2]: 389 µM; IC50 [3]: 328 µM

Question: `CC(=O)N[C@@H](Cc1ccc(OP(=O)(O)O)cc1)C(=O)N[C@@H](CC(N)=O)C(=O)N[C@@H](CCC(=O)O)C(=O)N[C@@H](CC(C)C)C(N)=O` (Ac-[pY]NEL-NH2) was tested. Which IC50 [1] did it give?
Answer: 237 µM

Question: And the IC50 [2]?
Answer: 420 µM

Question: What about the IC50 [3] of the same molecule?
Answer: 422 µM
